Measured values as given in publication PMC6225502 (Journal of Clinical Oncology, 2018).

Tests used:
[1] = assay type: in vivo, human
Procedure, shortened: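 Adults with advanced solid tumors took oral epacadostat 25, 50 or 100 mg twice daily with IV pembrolizumab 2 mg/kg every 3 weeks, or 300 mg twice daily with 200 mg every 3 weeks, in 3 + 3 + 3 escalation. Expansion cohorts of up to nine received 50, 100 or 300 mg with 200 mg. DLTs were protocol-specified AEs within the first 6 weeks. RP2D was set by expansion tolerability.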

[2] = Plasma pharmacokinetics of epacadostat; assay type: in vivo, human
[3] = Safety and tolerability: treatment-related adverse events; assay type: in vivo, human
Procedure, shortened: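 Patients receiving ≥1 dose of oral epacadostat twice daily plus IV pembrolizumab every 3 weeks were assessed on day 1 of every cycle, at end of treatment and during follow-up. Liver function tests were run weekly for the first 6 weeks. AEs were graded per CTCAE v4.0 and summarized descriptively.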

IDO1 [4] = conditions: doses ≥ 100 mg twice per day; ref [1][6]; cited from earlier work
[5] = patients with advanced cancers; cited from earlier work
IDO1 [6] = assay: Pharmacokinetic-based projected IDO1 inhibition; set-up: species or system human
[7] = pembrolizumab monotherapy reference data set; cited from earlier work
[8] = epacadostat 100 mg twice per day + pembrolizumab
[9] = epacadostat 300 mg twice per day + pembrolizumab

Row | Compound | DLTs observed ([1]; epacadostat 100 mg twice per day + pembrolizumab (15 patients)) | Recommended phase II dose (RP2D) of epacadostat ([1]; plus pembrolizumab 200 mg every 3 weeks) [mg twice per day] | Dose dependence of plasma exposures (AUC and Cmax) ([2]; 25 to 300 mg twice per day + pembrolizumab) | Time of maximum observed plasma concentration ([2]; across doses) | Rate of AEs of special interest [3, 8] [%] | Rate of grade 3/4 TRAEs [3, 8] [%] | Rate of treatment-related dose interruptions [3, 8] [%] | Rate of treatment-related dose reductions [3, 8] [%] | Rate of AEs of special interest [3, 9] [%] | Rate of grade 3/4 TRAEs [3, 9] [%] | Rate of treatment-related dose interruptions [3, 9] [%] | Rate of treatment-related dose reductions [3, 9] [%] | Inhibition of IDO1 activity and kynurenine levels (IDO1 [4]) | Tolerability of single-agent epacadostat [5] | Average concentrations at steady state relative to the IC50 associated with optimal target inhibition (IDO1 [6]; all patients who received epacadostat ≥ 100 mg twice per day) | Patients who achieved a minimum IDO1 inhibition of ≥ 50% (IDO1 [6]; epacadostat 100 mg twice per day) | Patients projected to have achieved ≥ 50% time-averaged IDO1 inhibition (IDO1 [6]; epacadostat 100 mg twice per day or 300 mg twice per day) | Patients projected to have achieved ≥ 50% time-averaged IDO1 inhibition (IDO1 [6]; steady state, all epacadostat doses) [%] | Treatment-emergent antipembrolizumab antibody rate [7] [%]
1 | NS(=O)(=O)NCCNc1nonc1C(=NO)Nc1ccc(F)c(Br)c1 [Epacadostat] | grade 3 AST increased/grade 2 ALT increased and grade 2 nervous system disorder occurred in one patient each | 100 | increased in an approximately dose-proportional manner | approximately 2 hours | 6 | 28 | 22 | 11 | 30 | 35 | 45 | 35 | provide optimal inhibition of IDO1 activity and normalization of kynurenine levels | well tolerated | exceeded the IC50 | the majority of patients | all patients | > 90 | 
2 | pembrolizumab |  |  |  |  |  |  |  |  |  |  |  |  |  |  |  |  |  |  | 2.1
